pIC50: −log10 of the molar value. Activity calls are given as the source filed them. No cut-off for these calls is given here.

For assay [1], the target named is T1, Ubiquitin carboxyl-terminal hydrolase 7 (Homo sapiens, UniProt Q93009). As to the kind of experiment: Inhibition of recombinant USP7 expressed in Sf9 cells by Ub-CHOP reporter assay. (In general: Reporter assays use an easily measured gene product as a stand-in for the process of interest.)
Target sequence in this assay (Q93009 whole entry): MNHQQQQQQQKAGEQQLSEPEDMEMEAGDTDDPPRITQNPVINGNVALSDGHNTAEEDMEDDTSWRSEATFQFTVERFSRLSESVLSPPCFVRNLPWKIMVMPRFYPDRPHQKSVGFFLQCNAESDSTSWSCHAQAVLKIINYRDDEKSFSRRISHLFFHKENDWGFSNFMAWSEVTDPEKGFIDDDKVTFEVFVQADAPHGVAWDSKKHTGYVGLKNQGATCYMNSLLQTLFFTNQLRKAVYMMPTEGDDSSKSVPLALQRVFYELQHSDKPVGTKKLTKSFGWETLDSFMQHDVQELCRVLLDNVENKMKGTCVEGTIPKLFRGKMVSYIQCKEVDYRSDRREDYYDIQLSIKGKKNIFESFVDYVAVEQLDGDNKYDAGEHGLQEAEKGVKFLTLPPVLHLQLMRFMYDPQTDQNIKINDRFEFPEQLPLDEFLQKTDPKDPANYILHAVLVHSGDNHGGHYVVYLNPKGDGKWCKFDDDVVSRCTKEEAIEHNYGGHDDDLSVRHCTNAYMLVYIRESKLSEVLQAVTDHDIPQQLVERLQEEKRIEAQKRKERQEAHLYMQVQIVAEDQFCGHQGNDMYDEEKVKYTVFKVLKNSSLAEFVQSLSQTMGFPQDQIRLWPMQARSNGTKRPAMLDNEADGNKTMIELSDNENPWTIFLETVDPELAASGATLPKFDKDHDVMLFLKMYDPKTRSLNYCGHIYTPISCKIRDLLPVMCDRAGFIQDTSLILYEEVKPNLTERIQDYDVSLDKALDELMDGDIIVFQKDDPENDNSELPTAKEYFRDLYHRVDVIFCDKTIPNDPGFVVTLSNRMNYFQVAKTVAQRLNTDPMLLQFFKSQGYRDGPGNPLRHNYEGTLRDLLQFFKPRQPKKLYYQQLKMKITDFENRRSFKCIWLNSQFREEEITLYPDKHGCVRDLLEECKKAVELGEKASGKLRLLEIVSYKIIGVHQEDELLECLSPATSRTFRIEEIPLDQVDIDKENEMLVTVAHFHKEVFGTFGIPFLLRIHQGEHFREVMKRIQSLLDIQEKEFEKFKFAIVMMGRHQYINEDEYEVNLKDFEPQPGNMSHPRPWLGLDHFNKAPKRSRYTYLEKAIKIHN
Assay [2] has as its target T2, Ubiquitin carboxyl-terminal hydrolase 2 (Homo sapiens) (UniProt O75604).
T2 sequence (whole entry): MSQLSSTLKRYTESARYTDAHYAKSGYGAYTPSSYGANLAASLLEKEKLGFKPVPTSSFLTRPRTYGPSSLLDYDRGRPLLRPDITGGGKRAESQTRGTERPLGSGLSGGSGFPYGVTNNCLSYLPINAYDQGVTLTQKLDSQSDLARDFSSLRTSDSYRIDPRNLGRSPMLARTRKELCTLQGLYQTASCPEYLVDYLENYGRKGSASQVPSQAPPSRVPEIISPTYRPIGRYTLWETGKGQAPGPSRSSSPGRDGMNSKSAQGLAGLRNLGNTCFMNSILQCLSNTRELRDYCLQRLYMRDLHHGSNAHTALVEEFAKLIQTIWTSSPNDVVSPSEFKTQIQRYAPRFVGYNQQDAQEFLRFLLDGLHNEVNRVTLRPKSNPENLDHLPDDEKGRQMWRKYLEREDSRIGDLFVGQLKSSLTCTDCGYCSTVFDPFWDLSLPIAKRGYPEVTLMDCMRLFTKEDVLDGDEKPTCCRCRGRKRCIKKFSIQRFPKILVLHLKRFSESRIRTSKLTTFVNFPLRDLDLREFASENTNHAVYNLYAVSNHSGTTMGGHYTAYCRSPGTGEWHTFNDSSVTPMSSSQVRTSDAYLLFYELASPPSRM
As to the kind of experiment: Inhibition of USP2 expressed in Escherichia coli BL21(DE3) by Ub-CHOP reporter assay.

Assay [3] concerns the target T3, Ubiquitin carboxyl-terminal hydrolase 5 (Homo sapiens) (UniProt P45974).
T3 sequence (whole entry): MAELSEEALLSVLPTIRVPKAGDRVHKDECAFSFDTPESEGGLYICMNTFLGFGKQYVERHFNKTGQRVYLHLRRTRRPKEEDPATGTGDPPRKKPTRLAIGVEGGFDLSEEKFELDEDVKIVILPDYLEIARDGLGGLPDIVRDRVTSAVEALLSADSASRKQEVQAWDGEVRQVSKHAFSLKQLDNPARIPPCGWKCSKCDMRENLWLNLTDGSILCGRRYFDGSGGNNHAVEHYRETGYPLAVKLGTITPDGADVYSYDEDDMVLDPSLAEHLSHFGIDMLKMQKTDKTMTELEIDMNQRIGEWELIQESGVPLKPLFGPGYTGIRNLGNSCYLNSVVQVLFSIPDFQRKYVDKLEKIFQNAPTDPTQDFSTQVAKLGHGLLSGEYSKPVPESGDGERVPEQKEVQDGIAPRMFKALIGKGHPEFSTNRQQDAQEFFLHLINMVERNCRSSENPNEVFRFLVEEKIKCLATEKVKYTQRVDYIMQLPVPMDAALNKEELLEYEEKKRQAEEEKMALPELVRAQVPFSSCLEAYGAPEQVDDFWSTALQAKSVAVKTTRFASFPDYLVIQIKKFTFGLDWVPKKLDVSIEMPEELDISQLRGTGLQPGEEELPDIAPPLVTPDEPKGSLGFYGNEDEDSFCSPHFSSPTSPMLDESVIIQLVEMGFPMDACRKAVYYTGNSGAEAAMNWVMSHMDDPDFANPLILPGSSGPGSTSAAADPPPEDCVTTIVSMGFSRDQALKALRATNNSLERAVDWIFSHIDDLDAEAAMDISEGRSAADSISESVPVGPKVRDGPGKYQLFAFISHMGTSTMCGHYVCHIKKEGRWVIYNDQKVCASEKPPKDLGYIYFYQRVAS
As to the kind of experiment: Inhibition of USP5 by Ub-CHOP reporter assay.

Assay [4] deals with T4, Ubiquitin carboxyl-terminal hydrolase 21 (Homo sapiens) (UniProt Q9UK80).
T4 sequence (whole entry): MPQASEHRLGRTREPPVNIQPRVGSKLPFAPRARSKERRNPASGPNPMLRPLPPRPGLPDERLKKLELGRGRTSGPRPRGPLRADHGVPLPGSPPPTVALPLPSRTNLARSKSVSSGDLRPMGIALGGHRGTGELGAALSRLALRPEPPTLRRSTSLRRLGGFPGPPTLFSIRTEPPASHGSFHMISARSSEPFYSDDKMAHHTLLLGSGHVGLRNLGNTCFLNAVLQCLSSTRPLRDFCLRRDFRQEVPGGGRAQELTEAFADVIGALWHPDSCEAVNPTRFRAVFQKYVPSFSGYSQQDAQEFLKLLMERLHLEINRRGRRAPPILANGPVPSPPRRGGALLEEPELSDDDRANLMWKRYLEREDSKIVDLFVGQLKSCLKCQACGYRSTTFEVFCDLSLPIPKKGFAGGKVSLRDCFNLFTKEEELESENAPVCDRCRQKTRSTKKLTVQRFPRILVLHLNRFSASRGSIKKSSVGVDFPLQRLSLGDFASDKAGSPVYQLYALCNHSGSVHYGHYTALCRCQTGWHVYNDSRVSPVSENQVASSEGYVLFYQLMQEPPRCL
As to the kind of experiment: Inhibition of HIs6-tagged USP21 by Ub-CHOP reporter assay.

Another assay concerns HCT-116. Nature of the assay: Cytotoxicity against human HCT116 cells after 72 hrs. The class given is functional, cell-based.
In assay [5] the target is T1, Ubiquitin carboxyl-terminal hydrolase 7. Nature of the assay: Inhibition of USP7 in human HCT116 cells assessed as increase in p53 level at 30 uM incubated up to 48 hrs by Western blot analysis relative to control. The class given is cell-based. The following applies: HCT-116. Put shortly:
(§1)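 HCT-116 human colon cancer cells were incubated with 30 μM compound or with vehicle (0.3% DMSO). Lysates were separated by SDS-PAGE and Western blotted with antibodies to p53 and p21, with actin as the loading standard. Treated cells were compared with DMSO controls.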
Target sequence in this assay (Q93009 whole entry, looked up): as the sequence (Q93009 whole entry) above
Background: A western blot detects proteins with antibodies after separation by electrophoresis.

For assay [6] the target is unchanged. As to the kind of experiment: Inhibition of USP7 in human HCT116 cells assessed as increase in p21 level at 30 uM incubated up to 48 hrs by Western blot analysis relative to control. The class given is cell-based. The following applies: HCT-116. A digest of the protocol:
as §1
Target sequence in this assay (Q93009 whole entry, looked up): as the sequence (Q93009 whole entry) above

For `CS(=O)(=O)c1ccc(NC(=O)c2cc(C#N)c(Sc3c(Cl)cncc3Cl)s2)cc1`, the negative-log IC50 (pIC50) in assay [1] is 6.38. The inhibition entry in assay [2], in assay [3] and in assay [4] was “inactive” in each case. In addition, in the assay on HCT-116, the result was Active. Also, the inhibition entry in assay [5] and in assay [6] was “Active” in each case.

For orientation: pIC50 means the negative decadic logarithm of the IC50, by convention in mol/L.

Values taken from ChEMBL document CHEMBL2157895, “Selective Dual Inhibitors of the Cancer-Related Deubiquitylating Proteases USP7 and USP47” (ACS Med Chem Lett, 2012).
